Only some compounds are listed: those with a hit (about 2.3% of all), similar ones and a draw of the others.
TRPC4 PAM = TRPC4 (mouse) allosteric potentiation; HEK293 TRPC4beta/mu-opioid, DAMGO EC20, Fluo-4 Ca2+ flux; hits give high values; B-score at 10 µM; hit rate 0.42% among 310,000;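 active means B-score of calcium response area above 5 SD of library B-scores, with initial fluorescence ratio within 5 SD of library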;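 further: B-score of integrated fluorescence ratio over time as area under calcium response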
TRPC4 act = TRPC4 (mouse) channel activation | hit rate 0.49% among 310,000 | HEK293 TRPC4beta/mu-opioid, Fluo4 calcium fluorescence; hits give high values | Q9QUQ5 | B-score at 10 µM | AID 2237;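 active means B-score above 5 SD of library B-scores, and initial fluorescence ratio not above library mean plus 5 SD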;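 further: positive B-score marks a calcium rise read as TRPC4 activation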
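Material: TRPC4beta and mu-opioid receptor HEK293 stable cells | Incubation: 45 min room-temperature Fluo4 loading, 110 s read | Detection: Kinetic Fluo4 calcium fluorescence | Measure: Integrated baseline-normalised fluorescence ratio, converted to per-well B score | Benchmarks: Low control buffer alone, high control maximal DAMGO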
Yeast superoxide = lowers age-related superoxide in aged yeast cells; hit rate 0.18% among 330,000; superoxide response (% of plate mean), % at 10 µM; S. cerevisiae aged cells, superoxide DHE fluorescence; hits give low values; AID 2690;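 active means superoxide response under a set limit, about three screen SD below normal, cut at about 65% in these data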;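 further: yeast aged for seven days with compound at 30 °C before DHE staining; 100% = average MFI of all compound-treated wells on the plate with controls excluded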
TRPC4 block = blocks the mouse TRPC4 cation channel. HEK293 TRPC4beta/mu-opioid, DAMGO-evoked Fluo4 calcium flux; hits give low values. B-score at 10 µM. hit rate 0.39% among 300,000;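 active means B-score over 3 SD under the library average, no early fluorescence shift, positive overall ratio signal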
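System: stable TRPC4beta/mu-opioid receptor HEK293 cells; Dosing: single-point compound dosing; Measured by: Fluo4 Ca2+ flux fluorescence; Read-out basis: per-well B score of integrated baseline-normalized Fluo4 ratio.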
TRPC6 act = mouse TRPC6 channel activation | Q61143 | hit rate 0.13% among 310,000 | HEK293-TRPC6 membrane potential dye fluorescence; hits give high values | B-score at 10 µM | AID 2550;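 active means B-score of the integrated fluorescence ratio above library mean plus 3 SD, and starting fluorescence ratio within library mean plus 5 SD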;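 further: higher score means more depolarization so channel activation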
TRPC6 inh = mouse TRPC6 channel inhibition; HEK293-TRPC6, membrane potential dye, ACh-evoked depolarization; hits give low values; B-score at 10 µM; hit rate 1.1% among 310,000; AID 2553;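 active means B-score under library mean minus 3 SD, initial fluorescence not abnormally high, positive integrated signal ratio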;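 further: B-score derived from integrated fluorescence ratio over the kinetic read; more negative B-score means stronger inhibition of depolarization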
TRPC4 spec 2 = second check of whether TRPC6 inhibitors also affect mouse TRPC4. hit rate 42% among 920. HEK293 TRPC4/MOR, membrane potential dye fluorescence; channel activated by saturating DAMGO dose. shares compounds with TRPC6 inh. AID 2776. inhibition, % at 10 µM;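 active means compounds whose fluorescence signal differed from control wells by over 3 SD, either direction, in both duplicate plates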
TRPC4 spec = tests whether TRPC6 inhibitors also affect mouse TRPC4. activity change, negative = inhibition, % at 10 µM. hit rate 61% among 920. shares compounds with TRPC6 inh. AID 2777. HEK293 TRPC4/mu-opioid, membrane potential fluorescence;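 active means rise or fall in signal beyond 3 SD of buffer-only wells in both replicate plates, either sign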;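 further: integrated kinetic ratio of fluorescence range over baseline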
HEK293 MPD ctr 2-1 = parental HEK293 nonspecific activity of TRPC6 inhibitors, second screen | shares compounds with TRPC6 inh | hit rate 31% among 920 | parental HEK293 membrane potential dye fluorescence; maximal acetylcholine challenge after compound addition | signal change vs control, % at 10 µM;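 active means membrane potential signal moving either way by over 3 SD of the maximum-effect control, in both duplicate plates, meaning non-specific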
HEK293 MPD ctr-1 = checks TRPC6 inhibitor effects in parental HEK293 cells. shares compounds with TRPC6 inh. parental HEK293 membrane potential dye fluorescence. membrane potential signal change, % at 10 µM. hit rate 60% among 920;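 active means membrane potential signal shifting up or down by more than 3 SD of buffer-only wells, on both duplicate plates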
HEK293 MPD ctr-2 = parental HEK293 nonspecific activity of TRPC6 modulators; shares compounds with TRPC6 inh; membrane potential dye fluorescence; hit rate 51% among 2,400; membrane potential signal change, % at 10 µM;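 active means membrane potential signal moves up or down beyond 5 SD from buffer-only wells, on both duplicate plates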
HEK293 MPD ctr 2-2 = parental HEK293 nonspecific activity of TRPC6 modulators, second screen; shares compounds with TRPC6 inh; hit rate 14% among 2,400; AID 488926; inhibition, % at 10 µM; membrane potential dye fluorescence; after compound, maximal acetylcholine stimulation;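 active means membrane potential signal drops by more than 5 SD from the mean control signal, in both duplicate plates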;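 further: plate controls were acetylcholine ECmax control wells for no effect and buffer only wells for full effect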
TRPC4 ctr mod = selectivity of TRPC6 modulators against mouse TRPC4. percent change from control (negative = decrease, positive = increase), % at 10 µM. AID 488927. hit rate 69% among 2,400. HEK293 TRPC4/mu-opioid, membrane potential fluorescence. shares compounds with TRPC6 inh;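 active means membrane potential signal moved up or down beyond 5 SD of buffer control wells, in both duplicate plates, actives on both sides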;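 further: plate controls were assay buffer wells for no effect and DAMGO maximal-effect wells for full effect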
TRPC4/MOR inh 2 = second check of whether TRPC6 modulators also affect mouse TRPC4; HEK293 TRPC4/mu-opioid, membrane potential dye fluorescence; stimulated with maximal-effect DAMGO; shares compounds with TRPC6 inh; AID 488928; hit rate 55% among 2,400; inhibition, % at 10 µM;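 active means drop in membrane potential signal beyond 5 SD of the control wells in both duplicate plates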;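 further: TRPC4 counter screen for TRPC6 hits run under conditions tuned for TRPC6 not TRPC4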
TRPC6 block conf = confirmation of mouse TRPC6 inhibitors; shares compounds with TRPC6 inh; HEK293-TRPC6, membrane potential dye, ACh-evoked depolarization; inhibition, % at 10 µM; hit rate 43% among 3,300; AID 488960;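 active means fluorescence ratio falls more than 5 SD below the full-stimulation control mean, in both duplicate runs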;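 further: integrated fluorescence ratio of peak minus minimum over baseline after agonist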
TRPC6 act confirm = mouse TRPC6 activator confirmation; hit rate 11% among 2,800; shares compounds with TRPC6 inh; HEK293-TRPC6 membrane potential dye fluorescence, FDSS; activation, % at 10 µM;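 active means ratio signal rise beyond 5 SD above unstimulated control wells' mean, seen in both duplicate runs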;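 further: plate controls were buffer EC0 wells for no effect and acetylcholine ECmax response for full effect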
* hit, by the source's call; i = inactive; . = not tested or not shown; + = active, no number.

SMILES	TRPC4 PAM	TRPC4 act	Yeast superoxide	TRPC4 block	TRPC6 act	TRPC6 inh	HEK293 MPD ctr-2	HEK293 MPD ctr 2-2	TRPC4 ctr mod	TRPC4/MOR inh 2	TRPC6 block conf	TRPC6 act confirm	others
CC(C)C[C@H](NC(=O)[C@@H]1Cc2ccccc2CN1)C(=O)Nc1ccc(C(C)C)cc1	i	i	110	i	i	-5.2*	i	i	-12%*	68%*	i	i
CCOC(=O)C1CCN(C(=O)c2cccc(S(=O)(=O)Nc3ccc(C)cc3C)c2)CC1	i	i	100	i	i	-5.3*	i	i	12%*	i	36%*	.
Cc1cc(N2CCCCC2)nc2c(C)cccc12	i	i	81	i	i	i	.	.	.	.	.	.
CC(C)CN1CCN(Cc2cnc(N3CCOCC3)s2)CC1CCO (stereo not given)	i	i	91	i	i	i	.	.	.	.	.	.
CCOC(=O)c1ccc(NC(=O)Nc2cccc(C)n2)cc1	i	i	107	i	i	i	.	.	.	.	.	.
O=c1c2ccccc2n(CC(O)CN2CCOCC2)c2ccccc12 (stereo not given)	i	i	114	i	i	i	.	.	.	.	.	.
CSc1nnc(C)c(/C=C/Nc2ccc(Cl)cc2)n1	i	i	87	i	14*	i	214%*	i	36%*	i	i	36%*
CC(C)CCNC(=O)Cc1ccccc1[N+](=O)[O-]	i	i	85	i	i	i	.	.	.	.	.	.
CS(=O)c1ccccc1-c1nc(-c2cccc(Cl)c2)no1 (stereo not given)	i	i	110	i	i	-9.8*	.	.	.	.	i	i	TRPC4 spec 2=i;TRPC4 spec=i;HEK293 MPD ctr 2-1=i;HEK293 MPD ctr-1=i
C#CCOCCOCCOCCNc1nc(N2CCN(C(=O)[C@H]([C@@H](C)CC)n3cc([C@@H](N)CO)nn3)CC2)nc(N2CCN(C(=O)[C@H]([C@@H](C)CC)n3cc([C@@H](N)Cc4ccc(O)cc4)nn3)CC2)n1	i	i	95	i	i	i	.	.	.	.	.	.
NC(=O)N/N=C/c1coc2ccc3ccccc3c2c1=O	i	i	102	i	i	-5*	-62%*	i	-16%*	i	i	i
COc1cc2[nH]c(=O)n3nc(-c4ccccc4)nc3c2cc1OC	i	i	102	i	i	i	.	.	.	.	.	.
CCOC(=O)Cn1c(C)cc(=O)c2cccc(C)c21	i	i	104	i	i	-7.7*	-270%*	i	-44%*	40%*	i	i
